ChEMBL document CHEMBL4152212, “Design and synthesis of BPR1K653 derivatives targeting the back pocket of Aurora kinases for selective isoform inhibition” (Eur J Med Chem, 2018)
The source made the active and inactive calls. No cut-off for these calls is given here.

How the values were obtained:
Aurora kinase A [1] = biological target: T1, Aurora kinase A (Homo sapiens, UniProt O14965); test: Inhibition of GST-tagged human recombinant Aurora A kinase domain (123 to 401 residues) expressed in Sf9 cells after 120 mins by kinase-glo luminescence assay
T1 sequence (O14965 whole entry): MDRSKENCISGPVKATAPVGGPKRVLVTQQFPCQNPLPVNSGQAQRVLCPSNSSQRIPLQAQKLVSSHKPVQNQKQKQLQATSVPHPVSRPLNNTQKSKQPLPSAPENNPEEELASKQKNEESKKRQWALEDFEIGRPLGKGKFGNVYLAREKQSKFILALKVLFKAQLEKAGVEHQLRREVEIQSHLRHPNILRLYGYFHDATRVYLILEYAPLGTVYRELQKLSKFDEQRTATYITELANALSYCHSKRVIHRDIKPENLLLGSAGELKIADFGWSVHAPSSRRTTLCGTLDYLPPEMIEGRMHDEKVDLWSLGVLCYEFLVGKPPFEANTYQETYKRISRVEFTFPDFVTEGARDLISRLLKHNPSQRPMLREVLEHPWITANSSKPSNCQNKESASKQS

Aurora kinase B [2] = biological target: T2, Aurora kinase B (Homo sapiens, UniProt Q96GD4); test: Inhibition of human recombinant full length Aurora-B (1 to 344 residues) expressed in Sf9 cells after 90 mins by kinase-glo luminescence assay
HCT-116 = test: Cytotoxicity against human HCT116 cells; assay type: functional, cell-based
Aurora kinase A [3] = biological target: T1, Aurora kinase A; test: Inhibition of Aurora-A autophosphorylation at Thr288 in human HCT116 cells after 1 hr by Western blot analysis; assay type: cell-based
How it was run: (§1)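 HCT116 cells arrested in mitosis with 200 nM nocodazole for 24 h, then exposed to compound for 1 h over 9 concentrations. Lysed in Laemmli buffer, SDS-PAGE, PVDF immunoblot for phospho-Aurora-A Thr288 / Aurora-B Thr232 with HRP secondary and chemiluminescence. IC50 derived from blot profiles.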

Detroit 551 = test: Cytotoxicity against human Detroit 551 cells; assay type: cell-based
Aurora kinase B [4] = biological target: T2, Aurora kinase B; test: Inhibition of Aurora-B autophosphorylation at Thr232 in human HCT116 cells after 1 hr by Western blot analysis; assay type: cell-based; how it was run: as §1
HeLa [5] = test: Decrease in mitotic index in human HeLa cells after 10 to 12 hrs post thymidine block by pHH3Ser10/Hoechst33342 staining-based immunofluorescence analysis; assay type: functional, cell-based
How it was run: (§2)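 HeLa cells synchronized by thymidine block, released and treated with compound, fixed at set times (4% paraformaldehyde, 30 min), permeabilized with 0.1% Triton X-100, blocked in 1% BSA. Stained with anti-pHH3Ser10 (1:500, 1.5 h, RT) and Alexa-594 secondary, Hoechst 33342 counterstain. Mitotic index is the percentage of pHH3Ser10-positive cells among about 2000-3000 cells per condition.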

HeLa [6] = test: Increase in mitotic index in human HeLa cells after 10 to 12 hrs post thymidine block by pHH3Ser10/Hoechst33342 staining-based immunofluorescence analysis; assay type: functional, cell-based; how it was run: as §2

T2 sequence (Q96GD4 whole entry, the tested form may be a part): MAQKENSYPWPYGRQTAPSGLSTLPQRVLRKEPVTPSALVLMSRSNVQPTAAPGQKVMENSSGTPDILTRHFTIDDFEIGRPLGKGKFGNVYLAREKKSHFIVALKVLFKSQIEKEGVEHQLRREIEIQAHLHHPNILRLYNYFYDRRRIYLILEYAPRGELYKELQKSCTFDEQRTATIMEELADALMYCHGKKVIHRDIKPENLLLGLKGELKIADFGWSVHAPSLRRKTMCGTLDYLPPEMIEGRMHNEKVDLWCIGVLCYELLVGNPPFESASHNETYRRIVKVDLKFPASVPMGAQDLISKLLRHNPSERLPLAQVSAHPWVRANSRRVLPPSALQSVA

SMILES | IC50 (Aurora kinase A [1]) [nM] | IC50 (Aurora kinase B [2]) [nM] | IC50 (Aurora kinase A [3]) [nM] | IC50 (Aurora kinase B [4]) [nM] | IC50 (HCT-116) [nM] | IC50 (Detroit 551) [nM] | Activity (HeLa [5]) | Activity (HeLa [6])
O=C(Nc1ccc(CCNc2ncnc3oc(-c4ccccc4)c(Cl)c23)cc1)Nc1ccccc1CN1CCCCC1 | 198 | 122 |  |  |  |  |  | 
CC(C)c1ccc(NC(=O)Nc2ccc(CCNc3ncnc4oc(-c5ccccc5)c(Cl)c34)cc2)cc1 | > 1000 | > 1000 |  |  |  |  |  | 
CN(C)Cc1ccc(NC(=O)Nc2ccc(CCNc3ncnc4oc(-c5ccccc5)c(Cl)c34)cc2)cc1 | 98.3 | 455 |  |  |  |  |  | 
O=C(Nc1ccc(CCNc2ncnc3oc(-c4ccccc4)c(Cl)c23)cc1)Nc1ccccc1CN1CCC(O)CC1 | 228 | 78.9 | 1510 | 133 | 310 | 3500 | Active | 
CC(C)Cc1ccc(NC(=O)Nc2ccc(CCNc3ncnc4oc(-c5ccccc5)c(Cl)c34)cc2)cc1 | > 1000 | > 1000 |  |  |  |  |  | 
CN(C)Cc1ccccc1NC(=O)Nc1ccc(CCNc2ncnc3oc(-c4ccccc4)c(Cl)c23)cc1 |  |  | 73.4 | 23.7 | 70 | 3100 | Active | 
O=C(Nc1ccc(CCNc2ncnc3oc(-c4ccccc4)c(Cl)c23)cc1)Nc1ccc(CN2CCC(O)CC2)cc1 | 150 | 353 |  |  |  |  |  | 
CC(C)Cc1cccc(NC(=O)Nc2ccc(CCNc3ncnc4oc(-c5ccccc5)c(Cl)c34)cc2)c1 | 247 | > 1000 |  |  |  |  |  | 
O=C(Nc1ccc(CCNc2ncnc3oc(-c4ccccc4)c(Cl)c23)cc1)Nc1ccc(CN2CCCCC2)cc1 | 451 | 976 |  |  |  |  |  | 
CC(C)c1ccccc1NC(=O)Nc1ccc(CCNc2ncnc3oc(-c4ccccc4)c(Cl)c23)cc1 | 525 | 336 |  |  |  |  |  | 
CCN(CC)Cc1ccccc1NC(=O)Nc1ccc(CCNc2ncnc3oc(-c4ccccc4)c(Cl)c23)cc1 | 462 | 526 |  |  |  |  |  | 
CC(C)Cc1ccccc1NC(=O)Nc1ccc(CCNc2ncnc3oc(-c4ccccc4)c(Cl)c23)cc1 | > 1000 | 700 |  |  |  |  |  | 
CC(C)c1cccc(NC(=O)Nc2ccc(CCNc3ncnc4oc(-c5ccccc5)c(Cl)c34)cc2)c1 | 233 | 657 |  |  |  |  |  | 
CCc1ccccc1NC(=O)Nc1ccc(CCNc2ncnc3oc(-c4ccccc4)c(Cl)c23)cc1 | 178 | 66.2 |  |  |  |  |  | 
CCN(CC)Cc1ccc(NC(=O)Nc2ccc(CCNc3ncnc4oc(-c5ccccc5)c(Cl)c34)cc2)cc1 | 232 | 835 |  |  |  |  |  | 
CCc1ccc(NC(=O)Nc2ccc(CCNc3ncnc4oc(-c5ccccc5)c(Cl)c34)cc2)cc1 | 139 | 443 |  |  |  |  |  | 

Further lines, with some results ahead:

IC50 (Aurora kinase A [1]) [nM] | IC50 (Aurora kinase B [2]) [nM] | IC50 (Aurora kinase A [3]) [nM] | IC50 (Aurora kinase B [4]) [nM] | SMILES | IC50 (HCT-116) [nM] | IC50 (Detroit 551) [nM] | Activity (HeLa [5]) | Activity (HeLa [6])
9 | 140 | 132 | > 10000 | CCN(C)Cc1cccc(NC(=O)Nc2ccc(CCNc3ncnc4oc(-c5ccccc5)c(Cl)c34)cc2)c1 | 342 | 9700 |  | 
67.8 | 83.6 |  |  | O=C(Nc1ccc(CCNc2ncnc3oc(-c4ccccc4)c(Cl)c23)cc1)Nc1cccc(CN2CCC(O)CC2)c1 |  |  |  | 
83.2 | 60.2 |  |  | Cc1ccccc1NC(=O)Nc1ccc(CCNc2ncnc3oc(-c4ccccc4)c(Cl)c23)cc1 |  |  |  | 
55.5 | 73.3 |  |  | Cc1ccc(NC(=O)Nc2ccc(CCNc3ncnc4oc(-c5ccccc5)c(Cl)c34)cc2)cc1 |  |  |  | 
66.3 | 86.1 |  |  | CCc1cccc(NC(=O)Nc2ccc(CCNc3ncnc4oc(-c5ccccc5)c(Cl)c34)cc2)c1 |  |  |  | 
52.6 | 74.9 |  |  | Cc1cccc(NC(=O)Nc2ccc(CCNc3ncnc4oc(-c5ccccc5)c(Cl)c34)cc2)c1 |  |  |  | 
52 | 66.3 | 390 | 191 | O=C(Nc1ccccc1)Nc1ccc(CCNc2ncnc3oc(-c4ccccc4)c(Cl)c23)cc1 | 153 | 7300 |  | Active
20 | 199 | 59.9 | > 10000 | CN(C)Cc1cccc(NC(=O)Nc2ccc(CCNc3ncnc4oc(-c5ccccc5)c(Cl)c34)cc2)c1 | 578 | 5000 |  | Active
90.2 | 102 |  |  | O=C(Nc1ccc(CCNc2ncnc3oc(-c4ccccc4)c(Cl)c23)cc1)Nc1cccc(CN2CCCCC2)c1 |  |  |  | 
21.5 | 121 |  |  | CCN(CC)Cc1cccc(NC(=O)Nc2ccc(CCNc3ncnc4oc(-c5ccccc5)c(Cl)c34)cc2)c1 |  |  |  | 
